Rad51 HR inh – Rad51 (human) homologous recombination inhibition; hRad51 DNA strand exchange, fluorescence dequenching; inhibition, % at 10 µM; hit rate 0.085% among 200,000; Q06609;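 active = inhibition above 40% at the single screening dose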
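Material: human Rad51–ssDNA filaments; Probe or stimulus: labelled 47-mer dsDNA for strand exchange; Doses: single 10 µM dose; Incubation: 37 °C 15-min filament assembly, 30-min compound preincubation, 15-min exchange; Technique: FRET fluorescence dequenching, excitation 485 nm, emission 520 nm; Measure: Fluorescence-based percent inhibition, control- and blank-normalised; Benchmarks: plate control and blank wells.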
WT yeast gro inh – growth inhibition of WT yeast, mitochondrial fusion screen. inhibition, % at 10 µM. hit rate 2.1% among 190,000. mitochondrial fusion phenotypic screen, WT strain; in the data active = inhibition above about 58%; tested in S. cerevisiae
Insulin prom up – MIN6 insulin promoter up-regulation | AID 1625 | hit rate 0.3% among 190,000 | MIN6 insulin promoter-GFP reporter, high-content imaging; hits give high values | z-score at 5 µM;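 active = z-score above 3 at 5 µM with at least 500 cells counted in the well; inconclusive = wells under 500 cells, flagged as cytotoxic or low count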
Autophagy HCS – autophagy modulation, high-content screen | MEF GFP-LC3 puncta imaging; test concentration mostly 10 µM | calls only at 10 µM (by protocol) | hit rate 0.98% among 190,000 | AID 463193;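 active = percentage of spot-positive cells more than 3 SD above its plate mean, without a fluorescence outlier flag or 80% toxicity; inconclusive = no clear call, values can overlap the other calls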
Cl transport mod – KCC2 (human) Cl- transport modulation | Q9H2X9 | KCC2 cells, thallium flux FluoZin-2 fluorescence | B-score of Tl+ flux slope (higher = more flux/activation; lower = inhibition) at 10 µM | hit rate 2.2% among 190,000 | AID 1456;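 active = thallium flux slope and its plate-corrected score both differing from the plate sample mean at a set confidence after two filtering rounds, in either direction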;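 note: slope of fluorescence scaled to starting intensity during 10 to 20 s after thallium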
SKKanGAS inh – SKKanGAS growth inhibition. S. pyogenes SKKanGAS, kanamycin growth, BacTiter-Glo, 6 h. inhibition, % at 7.5 µM. hit rate 1.3% among 300,000;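 active = mean replicate score, as percent of positive control median, at least 50; inconclusive = mean below 50 but one replicate at or above 50; inactive = mean and every replicate below 50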;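 note: strain carries kanamycin resistance gene driven by streptokinase promoter and grows in 40 µg/ml kanamycin; loss of luminescence reflects streptokinase promoter inhibition or plain growth inhibition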
KCC2 sec1 – confirmation of human KCC2 transport modulators; shares compounds with Cl transport mod; HEK293-KCC2, thallium flux, FluoZin2 fluorescence; hits give high values; normalised thallium flux (F/F0 slope) at 10 µM; hit rate 15% among 3,700; AID 1713;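 active = thallium flux slope above the same plate's solvent-only control mean plus 3 SD; inconclusive = the two replicate wells disagree; inactive = no significant difference from solvent-only control wells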
KCC2 bumet counter – bumetanide-insensitive thallium flux in KCC2 cells with ouabain, counter-screen; shares compounds with Cl transport mod; normalized thallium flux at 10 µM; HEK293-KCC2 + bumetanide/ouabain, thallium flux FluoZin2; hits give high values; hit rate 49% among 3,700; AID 1714;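 active = thallium entry rate above the same plate's blocked-transporter control wells by more than 3 SD; inconclusive = the two repeat wells disagree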;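 note: raw slope of fluorescence over initial fluorescence between 10 and 20 s after thallium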
KCC2 secondary2 – confirmation of human KCC2 transport modulators; HEK293-KCC2, thallium flux FluoZin2 fluorescence; actives lie on both sides; F/F0 rise rate, 10–20 s post-thallium; normalized thallium flux at 10 µM; shares compounds with Cl transport mod; hit rate 23% among 3,700;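 active = thallium flux slope more than 3 SD above or below the plate's solvent-only control mean, mostly below; inconclusive = the two repeat wells disagreed; inactive = no significant shift from solvent-only controls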
HEK counter1 – parental HEK flux effect, counter-screen | shares compounds with Cl transport mod | HEK293 parental cells, thallium flux FluoZin2, ouabain; baseline-ratio fluorescence slope, 10–20 s after thallium | thallium flux rate (normalised fluorescence) at 10 µM | hit rate 46% among 3,700 | AID 1716;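 active = thallium flux rate significantly above the same plate's solvent-only control wells, beyond their mean plus 3 SD; inconclusive = the two replicate wells gave conflicting results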
KCC2 ouabain – modulates human KCC2 on retest with ouabain. shares compounds with Cl transport mod. hit rate 48% among 3,700. HEK293-KCC2, thallium flux FluoZin2 fluorescence; bidirectional: low = inhibitor, high = activator. raw Tl+ flux slope (below DMSO = inhibition, above = activation) at 10 µM. AID 1717;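 active = thallium flux slope beyond 3 SD from same-plate DMSO control mean in most replicates, usually higher, sometimes lower; inconclusive = repeat tests gave conflicting results; inactive = no significant difference from controls in most replicates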;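 note: slope of initial-normalized fluorescence between seconds 10 and 20 after thallium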
HEK counter2 – counter-screen for KCC2 modulators: effect in parental HEK293 cells; thallium flux FluoZin-2 fluorescence slope; AID 1718; thallium flux slope at 10 µM; shares compounds with Cl transport mod; hit rate 33% among 3,700;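 active = thallium flux slope above the same plate's solvent-control mean plus 3 SD in both duplicate wells; inconclusive = duplicate wells that disagreed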;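 note: run without ouabain in cells lacking the KCC2 cotransporter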
Numbers stand for hits; n = inactive; u = inconclusive; x = no result shown; + = active, no number. An excerpt weighted towards active compounds, which were near 4.2% of everything screened.

SMILES	Rad51 HR inh	WT yeast gro inh	Insulin prom up	Autophagy HCS	Cl transport mod	SKKanGAS inh	KCC2 sec1	KCC2 bumet counter	KCC2 secondary2	HEK counter1	KCC2 ouabain	HEK counter2
Cc1ccc(C)c(S(=O)(=O)N2CCC(c3nc4c(nnn4Cc4ccc(F)cc4)c(=O)[nH]3)CC2)c1	n	n	n	n	-4.2	x	n	n	n	n	0.016	n
Cc1ccc(OCC(=O)NNC(=O)c2ccco2)c(C)c1	x	x	x	x	x	n	x	x	x	x	x	x
CC(C)OCCCNC(=O)c1ccc(Br)cc1	n	n	n	n	n	n	x	x	x	x	x	x
CN1C(=O)/C(=C/c2ccccc2OCc2ccccc2)NC1=S	n	n	x	n	9.7	n	n	0.0129	n	0.00983	u	n
Cc1cc(NC(=O)c2cccs2)n(-c2nc3ccccc3[nH]2)n1	x	n	n	n	n	n	x	x	x	x	x	x
CSc1ccccc1NC(=O)CN(C)CC(=O)Nc1cc(C)ccc1C	n	n	n	n	n	n	x	x	x	x	x	x
NS(=O)(=O)c1ccc(CCn2c(=S)[nH]c3ccc(F)cc3c2=O)cc1	n	n	n	n	3.1	n	u	n	n	0.0093	n	0.011
O=C(COC(=O)c1cc(S(=O)(=O)N2CCOCC2)ccc1O)NCC1CCCO1 (centres undefined)	n	n	3.77	n	x	n	n	n	n	n	n	n
Cc1ccc(OCC(=O)N/N=C/C=C/c2ccco2)cc1	n	n	n	n	n	n	x	x	x	x	x	x
COc1ccc(CCN(Cc2cccs2)S(=O)(=O)c2ccc(C(=O)O)cc2)cc1OC	n	n	n	n	n	n	x	x	x	x	x	x
N#Cc1c2n(c3c(=S)nc[nH]c13)CCCCC2	n	n	n	n	5.2	n	n	0.014	n	0.014	u	0.014
CCCCn1c(Oc2ccc(C(=O)OC)cc2)nc2c1c(=O)n(C)c(=O)n2C	n	n	n	+	n	n	x	x	x	x	x	x
COc1ccc(CN(C(=O)c2ccc(-c3ccccc3)[nH]2)C(C(=O)NCC2CCCO2)c2ccc(C)o2)cc1 (centres undefined)	x	n	n	n	x	n	n	n	0.025	n	u	n
O=C1C(Cc2ccccc2)Nc2ncnc(N3CCCCC3)c2N1Cc1ccc(Cl)cc1 (centres undefined)	x	x	x	x	x	n	x	x	x	x	x	x
N#Cc1cc(C(=O)c2cc(Cl)ccc2O)cn(-c2ccccc2)c1=O	n	n	n	n	-5	n	n	n	n	n	n	n
S=c1[nH]nc(C2CCCCC2)n1/N=C/C=C/c1ccccc1	x	n	n	n	7.7	n	n	0.037	0.046	0.034	0.032	0.031
O=C(NN1C(=O)/C(=C/C=C/c2ccco2)SC1=S)c1ccccc1O	n	x	n	x	-3.26	n	n	u	0.0234	n	u	n
S=c1nc(-c2ccccc2)[nH]c2ccc(Br)cc12	n	x	n	x	107	n	0.0253	0.116	0.0993	0.108	0.108	0.0957
Cn1cccc1/C=C1\SC(=S)N(NC(=O)c2ccccc2O)C1=O	x	x	n	x	n	n	x	x	x	x	x	x
O=[N+]([O-])c1ccc2[nH]c(O)c(N=Nc3ccc(F)cc3)c2c1	x	x	x	x	x	n	x	x	x	x	x	x
O=C(Nc1ccc(S(=O)(=O)N2CCCC2)cc1)c1cnccn1	n	n	n	n	n	n	x	x	x	x	x	x
Cc1cc(NS(=O)(=O)c2ccc(NC(=O)c3oc4ccccc4c3C)cc2)no1	n	n	n	n	-2.9	n	n	n	n	n	u	n
CCOc1cc(/C=C2\N=C(SC)SC2=O)cc([N+](=O)[O-])c1OC(C)=O	x	n	n	n	x	n	u	0.0056	u	n	n	n
CN(C)NC(=S)NC1CCS(=O)(=O)C1 (centres undefined)	n	x	n	x	n	n	x	x	x	x	x	x
O=C(CSc1nc2c(c(=O)n1-c1ccccc1)SCC2)N1CCN(c2ccccc2)CC1	n	n	n	n	-7.6	n	n	n	n	n	0.012	u
SMILES	Rad51 HR inh	WT yeast gro inh	Insulin prom up	Autophagy HCS	Cl transport mod	SKKanGAS inh	KCC2 sec1	KCC2 bumet counter	KCC2 secondary2	HEK counter1	KCC2 ouabain	HEK counter2
COc1ccc(S(=O)(=O)N(CCc2ccccc2)CC(N)=O)cc1	n	n	n	n	n	n	x	x	x	x	x	x
CC(C)Oc1cccc(-c2cc(C(=O)NC(=S)N(C)c3ccccc3C(=O)O)c3ccccc3n2)c1	n	n	n	n	4.4	n	u	0.02	n	0.011	u	0.014
Cc1csc(SCC(=O)NC(C)C2CC3CCC2C3)n1 (centres undefined)	x	x	x	x	x	n	x	x	x	x	x	x
COc1ccc(OCC(=O)NC(=S)NNC(=O)COc2ccc(Br)cc2Cl)cc1	n	n	n	n	13	n	n	0.026	n	0.019	n	0.013
O=C(NCCN1CCC(Cc2ccccc2)CC1)C1CCCN(S(=O)(=O)c2cnc[nH]2)C1 (centres undefined)	x	n	n	n	-4	n	n	n	n	n	n	n
O=C(COc1ccc([N+](=O)[O-])cc1)NNC(=S)NC(=O)c1ccc(Br)cc1	n	70	n	n	6	55	u	0.029	n	0.018	0.027	u
CN(CC(=O)N1CCN(Cc2ccccc2)CC1)S(=O)(=O)c1cccc2nsnc12	x	n	n	n	-3.2	n	n	n	0.02	n	0.013	n
Cc1nc(SCC(N)=O)c([N+](=O)[O-])[nH]1	n	n	n	n	x	n	x	x	x	x	x	x
Cc1ccc2c(CC(=O)NCCc3ccc(S(N)(=O)=O)cc3)coc2c1	n	x	n	x	n	n	x	x	x	x	x	x
O=C(/C=C/c1ccco1)N1CCC(Cc2ccccc2)CC1	n	n	x	n	-4.94	n	n	n	0.0209	n	0.0145	n
Cc1cc(/N=C/C=C2\N(C)c3ccccc3C2(C)C)n(CCC#N)n1	n	n	n	n	-3.62	n	n	n	n	0.00565	u	n
COc1cc(O)c(CCC(=O)c2ccc(OC)c(OC)c2)c(OC)c1	x	x	x	x	x	n	x	x	x	x	x	x
CCc1nnc(SC(C)C(=O)Nc2nccs2)n1C (centres undefined)	x	x	x	x	x	n	x	x	x	x	x	x
Cc1ccc(CN2CCN(CC(=O)NCCCN3CCN(c4ccc(F)cc4)CC3)C2=O)cc1	n	n	u	n	n	n	x	x	x	x	x	x
